Screens as filed in PubChem.
A selection: hits, their analogues and other compounds. The true share with any hit is near 3.4%.
CHRM1 PAM = positive allosteric modulators of human M1 muscarinic receptor; AID 588819; P11229; CHO-K1 hM1, Fluo-8 calcium fluorescence, ACh EC20; 0% = ACh EC20, 100% = maximal ACh; hit rate 0.088% among 360,000; activation, % at 3 µM; in the data active means activation above about 19%, passing the limit was not always enough
CHRM1 agonist = activates human CHRM1 receptor; activation, % at 3 µM; hit rate 0.33% among 360,000; CHO-K1 hM1, Fluo-8 calcium fluorescence, agonist mode; 0% DMSO, 100% acetylcholine EC100;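 active means activation above the run's mean compound activation plus 3 SD, cut at about 16% in these data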;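 further: peak over basal fluorescence ratio within a 140 s kinetic read after compound addition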
TAAR1 agonist = human TAAR1 agonism | hit rate 0.99% among 360,000 | CHO RD-HGA16 TAAR1, Fluo-8 calcium fluorescence; vehicle wells 0%, saturating PEA agonist 100% | activation, % at 3 µM | AID 624467;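 active means activation above the mean activation of all test compounds in the run plus 3 SD, cut at about 38% in these data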
Target sequence (Q96RJ0 whole entry, looked up): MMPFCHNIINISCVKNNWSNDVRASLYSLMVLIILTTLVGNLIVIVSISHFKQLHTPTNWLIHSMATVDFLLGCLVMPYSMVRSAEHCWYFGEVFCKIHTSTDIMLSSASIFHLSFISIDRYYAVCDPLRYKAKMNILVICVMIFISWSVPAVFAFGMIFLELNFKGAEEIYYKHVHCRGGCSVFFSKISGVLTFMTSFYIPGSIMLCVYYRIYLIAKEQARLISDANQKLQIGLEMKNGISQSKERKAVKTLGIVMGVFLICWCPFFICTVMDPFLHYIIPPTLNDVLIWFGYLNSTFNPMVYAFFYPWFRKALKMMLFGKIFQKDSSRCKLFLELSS
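Signal – calcium-sensitive Fluo-8 signal, excitation 470-495, emission 515-575 nm · System – RD-HGA16 (CHO) cells co-expressing Gα16 and hTAAR1 · Incubation – 17-24 h seeding, 75 min 37 °C dye, 30 min RT · Compound dosing – 3 µM single concentration · Repeats – no replicates (n 1)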
CHRM1 antagonist = blocks human M1 muscarinic receptor. inhibition, % at 3 µM. AID 588852. hit rate 1.3% among 360,000. CHO-K1 hM1, Fluo-8 calcium fluorescence, ACh EC80 antagonist;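 active means percent inhibition above its own plate's cutoff, namely the mean of that plate's compound wells plus 3 SD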;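 further: peak over basal fluorescence ratio during 140 s after agonist addition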
TAAR1 antag = antagonists of human TAAR1 | Q96RJ0 | hit rate 1.5% among 360,000 | CHO RD-HGA16 TAAR1, Fluo-8 calcium fluorescence, antagonist | inhibition, % at 3 µM;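 active means inhibition above a per-plate cutoff, the mean inhibition of test compounds on that plate plus 3 SD, cut at about 49% in these data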
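Material: CHO RD-HGA16 cells bearing hTAAR1; compound dosing: one-point dosing, 3 µM nominal final; schedule: dye loading 75 min at 37 °C, then 30 min room temperature; measured by: calcium fluorescence with Fluo-8; control set: vehicle and agonist controls; replication: n of 1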
Numbers stand for hits.

Screening S=C(Nc1cccc2ccccc12)NN1CCCCCC1 returned CHRM1 PAM inactive, CHRM1 agonist inactive, TAAR1 agonist inactive, CHRM1 antagonist 41 and TAAR1 antag inactive.
COC(=O)c1ccc2c(=O)n(CC3CCCO3)c(SCC(=O)Nc3ccccc3Cl)nc2c1 (stereo unspecified) was read as CHRM1 PAM inactive, CHRM1 agonist inactive, TAAR1 agonist inactive, CHRM1 antagonist inactive and TAAR1 antag inactive.
`COc1ccccc1C(CNC(=O)CN(C)S(=O)(=O)c1ccc(C)cc1)N1CCCC1` (stereo unspecified) gave CHRM1 PAM inactive, CHRM1 agonist inactive, TAAR1 agonist inactive, CHRM1 antagonist inactive and TAAR1 antag inactive.
NC(=S)N/N=C/c1cccc(O)c1O was read as CHRM1 PAM inactive, CHRM1 agonist inactive, TAAR1 agonist inactive, CHRM1 antagonist inactive and TAAR1 antag inactive.
`CC1CCCCC1NCC#CCOc1ccc(Cl)cc1` (stereo unspecified) gave CHRM1 PAM inactive, CHRM1 agonist inactive, TAAR1 agonist inactive, CHRM1 antagonist 63 and TAAR1 antag inactive.
Screening COC(=O)c1ccc(NC(=O)Nc2ccc(F)cc2)cc1 returned CHRM1 PAM inactive, CHRM1 agonist inactive, TAAR1 agonist inactive, CHRM1 antagonist inactive and TAAR1 antag inactive.
For Cc1ccc(C(=O)N2CCC3(CC2)Oc2ccc(Cl)cc2C(=O)C32CC(c3cccnc3)=NO2)s1 (stereo unspecified) the results were CHRM1 PAM inactive, CHRM1 agonist inactive, TAAR1 agonist inactive, CHRM1 antagonist inactive and TAAR1 antag inactive.
Screening COc1ccc(CNC(=O)c2c(N)[nH]c(C(=O)c3ccccc3)c2-c2ccc3ccccc3c2)cc1OC returned TAAR1 agonist inactive and TAAR1 antag inactive.
Screening COc1ccc(N2CCN(C(=O)CCS(=O)(=O)c3ccc(OC)cc3)CC2)cc1 returned CHRM1 PAM inactive, CHRM1 agonist inactive, TAAR1 agonist inactive, CHRM1 antagonist inactive and TAAR1 antag inactive.
`O=C(C[N+]1(CC#Cc2ccccc2)CCCCC1)c1ccc(Cl)cc1` gave CHRM1 PAM inactive, CHRM1 agonist inactive, TAAR1 agonist inactive, CHRM1 antagonist 52 and TAAR1 antag inactive.
`Cc1ccc(NC(=S)NCCSc2ccc(Cl)cc2)cc1` gave CHRM1 PAM inactive, CHRM1 agonist inactive, TAAR1 agonist inactive, CHRM1 antagonist 56 and TAAR1 antag inactive.
For C#CCN1C[C@@]2(O)CC[C@@H](O)[C@@H](OC)[C@@H]2[C@@]1(C)[C@H](O)CC=C(C)C the results were TAAR1 agonist inactive and TAAR1 antag inactive.
Screening CCCCC[C@@H](/C=C/C1C(=O)C=C[C@H]1C/C=C\CCCC(=O)OC)OC(C)=O (stereo partly specified) returned CHRM1 PAM inactive, CHRM1 agonist inactive, TAAR1 agonist inactive, CHRM1 antagonist inactive and TAAR1 antag 50.3.
CC(NS(=O)(=O)c1ccc(OCC(=O)Nc2cccc([N+](=O)[O-])c2)cc1)c1ccccc1 (stereo unspecified) was read as CHRM1 PAM inactive, CHRM1 agonist inactive, TAAR1 agonist inactive, CHRM1 antagonist inactive and TAAR1 antag 59.8.
Screening S=C1NCCN1CC1CCN(CCC23CC4CC(CC(C4)C2)C3)CC1 returned CHRM1 PAM inactive, CHRM1 agonist inactive, TAAR1 agonist inactive, CHRM1 antagonist 85 and TAAR1 antag inactive.
`Cc1cc(C)c(NC(=O)c2ccc3c(c2)NC(=O)C(C)S3)c(C)c1` (stereo unspecified) gave CHRM1 PAM inactive, CHRM1 agonist inactive, TAAR1 agonist inactive, CHRM1 antagonist inactive and TAAR1 antag inactive.
Screening CN1CCCCC(NC(=O)c2ccc3ccccc3c2)C1=O (stereo unspecified) returned TAAR1 agonist inactive and TAAR1 antag inactive.
`CCOc1ccc(C(C)=O)cc1COC(=O)c1ccc2c(c1)NC(=O)CS2` gave CHRM1 PAM inactive, CHRM1 agonist inactive, TAAR1 agonist inactive, CHRM1 antagonist inactive and TAAR1 antag 52.
`Nc1cccc2c(O)cccc12` gave CHRM1 PAM inactive, CHRM1 agonist inactive, TAAR1 agonist inactive, CHRM1 antagonist inactive and TAAR1 antag inactive.
Screening CCOc1ccc(/C=C2\CCCc3c2nc2ccccc2c3C(=O)O)cc1OC returned CHRM1 PAM inactive, CHRM1 agonist 53 and CHRM1 antagonist inactive.
`CC(=O)c1cc(C(=O)N2CCCC(CCC(=O)N(C)CCc3ccccn3)C2)cs1` (stereo unspecified) gave CHRM1 PAM inactive, CHRM1 agonist inactive, TAAR1 agonist inactive, CHRM1 antagonist inactive and TAAR1 antag inactive.
Screening CCCCCOc1ccc(C(=O)CCC(=O)N2CCCC2)cc1 returned CHRM1 PAM inactive, CHRM1 agonist inactive, TAAR1 agonist inactive, CHRM1 antagonist 22 and TAAR1 antag inactive.
CCc1nn(C(C)C(=O)NCCN2CCCCCC2)c(=O)c2cc3occc3n12 (stereo unspecified) was read as CHRM1 PAM inactive, CHRM1 agonist inactive, TAAR1 agonist inactive, CHRM1 antagonist 38 and TAAR1 antag inactive.
